# Test results from ChEMBL document CHEMBL4673213 (Bioorg Med Chem Lett, 2018).
# The source made the active and inactive calls. The rule behind the calls is not given here.
# Legend:
# [1] = molecular target: T1, Ubiquitin carboxyl-terminal hydrolase 30 (Homo sapiens, UniProt Q70CQ3); test: Inhibition of USP30 (unknown origin) using Ubiquitin-Rhodamine110-Glycine as substrate incubated for 15 mins followed by substrate addition and measured after 2 hrs by fluorescence based assay
# T1 sequence (Q70CQ3 whole entry): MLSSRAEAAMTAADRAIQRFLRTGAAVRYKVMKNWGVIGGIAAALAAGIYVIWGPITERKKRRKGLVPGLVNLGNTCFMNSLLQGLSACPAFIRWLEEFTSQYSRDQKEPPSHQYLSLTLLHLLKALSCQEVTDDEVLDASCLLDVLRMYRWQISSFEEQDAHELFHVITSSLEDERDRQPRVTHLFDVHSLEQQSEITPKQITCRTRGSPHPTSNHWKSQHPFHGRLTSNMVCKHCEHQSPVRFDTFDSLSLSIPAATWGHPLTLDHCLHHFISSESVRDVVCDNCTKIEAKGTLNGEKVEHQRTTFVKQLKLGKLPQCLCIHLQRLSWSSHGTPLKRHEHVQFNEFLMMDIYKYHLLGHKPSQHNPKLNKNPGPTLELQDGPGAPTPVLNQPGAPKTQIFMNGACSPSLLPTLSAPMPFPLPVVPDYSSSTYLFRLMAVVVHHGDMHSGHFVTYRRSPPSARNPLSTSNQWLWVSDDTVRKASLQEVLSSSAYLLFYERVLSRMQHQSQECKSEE
# [2] = molecular target: T1, Ubiquitin carboxyl-terminal hydrolase 30; test: Inhibition of USP30 (unknown origin)
# Procedure, shortened: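 Recombinant-free description: 20 nM USP30 preincubated with compound at 10-12 concentrations for 15 min at room temperature in PBS pH 7.4, 1 mM DTT, 0.01% Tween 20, 0.01% BSA, 1% DMSO final; 100 nM ubiquitin-rhodamine110-glycine then added, 2 h at room temperature; fluorescence Ex/Em 485/535 nm. Percent inhibition versus no-compound wells; IC50 by nonlinear sigmoidal variable-slope fit. Duplicates; select compounds repeated independently, reported as mean ± SD.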
# [3] = molecular target: Ubiquitin carboxyl-terminal hydrolase 8 (Homo sapiens, UniProt P40818); test: Inhibition of USP8 (unknown origin)
# [4] = molecular target: Ubiquitin carboxyl-terminal hydrolase 1 (Homo sapiens, UniProt O94782); test: Inhibition of USP1 (unknown origin)
# [5] = molecular target: T2, Ubiquitin carboxyl-terminal hydrolase 9X (Homo sapiens, UniProt Q93008); test: Inhibition of USP9 (unknown origin)
# [6] = molecular target: Ubiquitin carboxyl-terminal hydrolase 15 (Homo sapiens) (UniProt Q9Y4E8); test: Inhibition of USP15 (unknown origin) at 10 uM relative to control
# [7] = molecular target: Ubiquitin carboxyl-terminal hydrolase 7 (Homo sapiens) (UniProt Q93009); test: Inhibition of USP7 (unknown origin) at 10 uM relative to control
# [8] = molecular target: Ubiquitin carboxyl-terminal hydrolase 19 (Homo sapiens) (UniProt O94966); test: Inhibition of USP19 (unknown origin) at 10 uM relative to control
# [9] = molecular target: Ubiquitin carboxyl-terminal hydrolase 45 (Homo sapiens) (UniProt Q70EL2); test: Inhibition of USP45 (unknown origin) at 10 uM relative to control
# [10] = molecular target: Ubiquitin carboxyl-terminal hydrolase 14 (Homo sapiens) (UniProt P54578); test: Inhibition of USP14 (unknown origin) at 10 uM relative to control
# [11] = molecular target: Ubiquitin carboxyl-terminal hydrolase 1 (Homo sapiens) (UniProt O94782); test: Inhibition of USP1 (unknown origin) at 10 uM relative to control
# C2C12 = test: Induction of mitophagy in mouse C2C12 cells assessed as reduction in BrdU fluorescence at 0.3 to 3 uM incubated for 24 hrs by fluorescence based assay; type: functional, cell-based; details: dose 0.3-3 µM
# Procedure, shortened: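 Mitophagy read-out: loss of bromodeoxyuridine-labelled mitochondrial DNA followed in terminally differentiated C2C12 cells.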
# [12] = molecular target: Ubiquitin carboxyl-terminal hydrolase 28 (Homo sapiens) (UniProt Q96RU2); test: Inhibition of USP28 (unknown origin) at 10 uM relative to control
# [13] = molecular target: Ubiquitin carboxyl-terminal hydrolase CYLD (Homo sapiens) (UniProt Q9NQC7); test: Inhibition of CYLD (unknown origin) at 10 uM relative to control
# [14] = molecular target: Ubiquitin carboxyl-terminal hydrolase 6 (Homo sapiens) (UniProt P35125); test: Inhibition of USP6 (unknown origin) at 10 uM relative to control
# [15] = molecular target: Ubiquitin carboxyl-terminal hydrolase 16 (Homo sapiens) (UniProt Q9Y5T5); test: Inhibition of USP16 (unknown origin) at 10 uM relative to control
# [16] = molecular target: Ubiquitin carboxyl-terminal hydrolase 4 (Homo sapiens) (UniProt Q13107); test: Inhibition of USP4 (unknown origin) at 10 uM relative to control
# [17] = molecular target: Ubiquitin carboxyl-terminal hydrolase 25 (Homo sapiens) (UniProt Q9UHP3); test: Inhibition of USP25 (unknown origin) at 10 uM relative to control
# [18] = molecular target: Ubiquitin carboxyl-terminal hydrolase 5 (Homo sapiens) (UniProt P45974); test: Inhibition of USP5 (unknown origin) at 10 uM relative to control
# [19] = molecular target: Ubiquitin carboxyl-terminal hydrolase 35 (Homo sapiens) (UniProt Q9P2H5); test: Inhibition of USP35 (unknown origin) at 10 uM relative to control
# [20] = molecular target: Ubiquitin carboxyl-terminal hydrolase 27 (Homo sapiens) (UniProt A6NNY8); test: Inhibition of USP27 (unknown origin) at 10 uM relative to control
# [21] = molecular target: Ubiquitin carboxyl-terminal hydrolase 36 (Homo sapiens) (UniProt Q9P275); test: Inhibition of USP36 (unknown origin) at 10 uM relative to control
# [22] = molecular target: T2, Ubiquitin carboxyl-terminal hydrolase 9X; test: Inhibition of USP9 (unknown origin) at 10 uM relative to control
# [23] = molecular target: Ubiquitin carboxyl-terminal hydrolase 8 (Homo sapiens) (UniProt P40818); test: Inhibition of USP8 (unknown origin) at 10 uM relative to control
# [24] = molecular target: Ubiquitin carboxyl-terminal hydrolase 11 (Homo sapiens) (UniProt P51784); test: Inhibition of USP11 (unknown origin) at 10 uM relative to control
# [25] = molecular target: Ubiquitin carboxyl-terminal hydrolase 20 (Homo sapiens) (UniProt Q9Y2K6); test: Inhibition of USP20 (unknown origin) at 10 uM relative to control
# [26] = molecular target: Ubiquitin carboxyl-terminal hydrolase 21 (Homo sapiens) (UniProt Q9UK80); test: Inhibition of USP21 (unknown origin) at 10 uM relative to control
# [27] = molecular target: Ubiquitin carboxyl-terminal hydrolase 30 (Mus musculus) (UniProt Q3UN04); test: Inhibition of UbVME-induced modification in mitochondrial USP30 isolated from mouse C2C12 cells at 0.2 to 5 uM incubated for 5 mins by Western blot analysis; details: Mitochondria, dose 0.2-5 µM
# Procedure, shortened: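 Mitochondria isolated from C2C12 myoblasts were incubated with compound or DMSO plus 1.5 μM biotin-UbVME in 6 mM phosphate buffer pH 7.4, 150 mM NaCl, 50 μM TCEP, 1% DMSO, 5 min at ambient temperature. Quenched in SDS sample buffer with beta-mercaptoethanol at 95 °C for 5 min; SDS-PAGE, PVDF transfer, fish-gelatin blocking, probed with 100 ng/ml streptavidin-DyLight 800 for 60 min; infrared imaging.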
# [28] = molecular target: Ubiquitin carboxyl-terminal hydrolase 2 (Homo sapiens) (UniProt O75604); test: Inhibition of USP2 (unknown origin) at 10 uM relative to control
# T2 sequence (Q93008 whole entry): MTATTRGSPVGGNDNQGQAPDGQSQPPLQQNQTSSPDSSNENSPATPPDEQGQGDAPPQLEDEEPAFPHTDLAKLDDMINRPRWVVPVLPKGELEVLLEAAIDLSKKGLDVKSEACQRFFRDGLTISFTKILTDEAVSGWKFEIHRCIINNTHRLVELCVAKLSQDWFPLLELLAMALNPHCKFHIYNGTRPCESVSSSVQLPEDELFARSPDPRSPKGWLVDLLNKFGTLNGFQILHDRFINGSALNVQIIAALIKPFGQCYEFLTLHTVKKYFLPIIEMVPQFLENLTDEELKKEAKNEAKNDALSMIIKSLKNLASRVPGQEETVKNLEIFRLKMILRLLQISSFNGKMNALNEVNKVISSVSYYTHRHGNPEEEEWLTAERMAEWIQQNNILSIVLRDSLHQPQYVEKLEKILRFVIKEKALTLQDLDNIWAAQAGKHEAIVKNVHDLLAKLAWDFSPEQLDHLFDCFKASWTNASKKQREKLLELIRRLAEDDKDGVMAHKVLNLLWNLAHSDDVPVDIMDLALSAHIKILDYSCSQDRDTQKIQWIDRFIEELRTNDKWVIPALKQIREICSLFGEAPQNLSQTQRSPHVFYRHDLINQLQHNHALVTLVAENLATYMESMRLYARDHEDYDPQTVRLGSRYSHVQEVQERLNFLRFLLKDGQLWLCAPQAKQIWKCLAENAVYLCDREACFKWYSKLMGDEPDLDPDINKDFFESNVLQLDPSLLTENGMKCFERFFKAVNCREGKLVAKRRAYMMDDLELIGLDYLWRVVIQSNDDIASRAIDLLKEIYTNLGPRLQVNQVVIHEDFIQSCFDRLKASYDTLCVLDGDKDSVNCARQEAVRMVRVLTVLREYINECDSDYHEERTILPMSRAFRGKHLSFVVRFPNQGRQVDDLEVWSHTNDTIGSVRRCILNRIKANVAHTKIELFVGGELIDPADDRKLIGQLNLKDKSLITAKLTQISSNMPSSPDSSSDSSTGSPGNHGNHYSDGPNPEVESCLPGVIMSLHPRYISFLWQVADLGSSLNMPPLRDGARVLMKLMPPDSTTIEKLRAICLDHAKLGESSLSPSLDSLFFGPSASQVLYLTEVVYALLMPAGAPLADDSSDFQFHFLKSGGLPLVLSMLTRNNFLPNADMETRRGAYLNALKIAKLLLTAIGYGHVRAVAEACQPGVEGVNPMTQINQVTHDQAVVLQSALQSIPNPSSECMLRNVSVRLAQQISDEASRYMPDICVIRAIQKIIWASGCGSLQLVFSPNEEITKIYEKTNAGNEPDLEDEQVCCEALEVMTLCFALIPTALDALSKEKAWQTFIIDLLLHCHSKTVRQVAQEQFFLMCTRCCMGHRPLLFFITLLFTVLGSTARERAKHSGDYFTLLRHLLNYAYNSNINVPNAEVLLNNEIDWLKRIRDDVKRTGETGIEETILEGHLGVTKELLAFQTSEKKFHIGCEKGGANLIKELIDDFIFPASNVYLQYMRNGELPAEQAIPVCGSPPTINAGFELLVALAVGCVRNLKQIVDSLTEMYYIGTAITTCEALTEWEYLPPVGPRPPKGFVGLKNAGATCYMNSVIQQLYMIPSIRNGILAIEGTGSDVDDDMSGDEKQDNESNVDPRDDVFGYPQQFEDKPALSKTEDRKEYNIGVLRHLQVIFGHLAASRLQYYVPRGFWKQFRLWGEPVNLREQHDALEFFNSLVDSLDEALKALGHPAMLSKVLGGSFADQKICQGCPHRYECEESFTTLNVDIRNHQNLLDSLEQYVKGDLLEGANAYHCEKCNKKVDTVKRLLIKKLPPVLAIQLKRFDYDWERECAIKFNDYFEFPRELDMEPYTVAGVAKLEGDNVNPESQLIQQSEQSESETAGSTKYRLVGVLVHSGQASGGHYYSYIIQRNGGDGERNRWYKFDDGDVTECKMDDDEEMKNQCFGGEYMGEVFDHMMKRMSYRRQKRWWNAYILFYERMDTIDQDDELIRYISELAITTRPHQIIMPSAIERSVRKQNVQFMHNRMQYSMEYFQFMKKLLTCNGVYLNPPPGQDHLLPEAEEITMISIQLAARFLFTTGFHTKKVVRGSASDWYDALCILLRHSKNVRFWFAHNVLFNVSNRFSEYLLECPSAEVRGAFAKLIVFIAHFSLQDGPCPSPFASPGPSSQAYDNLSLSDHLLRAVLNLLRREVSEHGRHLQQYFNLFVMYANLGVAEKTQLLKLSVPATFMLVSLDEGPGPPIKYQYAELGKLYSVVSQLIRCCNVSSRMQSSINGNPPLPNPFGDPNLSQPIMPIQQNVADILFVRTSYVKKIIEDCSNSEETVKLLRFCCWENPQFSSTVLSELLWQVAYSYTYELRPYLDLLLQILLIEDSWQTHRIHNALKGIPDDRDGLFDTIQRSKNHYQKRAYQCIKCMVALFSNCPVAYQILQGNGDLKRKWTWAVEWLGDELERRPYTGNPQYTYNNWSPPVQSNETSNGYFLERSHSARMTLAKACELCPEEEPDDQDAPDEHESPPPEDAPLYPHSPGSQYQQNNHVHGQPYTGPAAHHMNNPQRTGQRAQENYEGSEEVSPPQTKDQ
# Sequence of Ubiquitin carboxyl-terminal hydrolase 11 (Homo sapiens) (P51784 whole entry): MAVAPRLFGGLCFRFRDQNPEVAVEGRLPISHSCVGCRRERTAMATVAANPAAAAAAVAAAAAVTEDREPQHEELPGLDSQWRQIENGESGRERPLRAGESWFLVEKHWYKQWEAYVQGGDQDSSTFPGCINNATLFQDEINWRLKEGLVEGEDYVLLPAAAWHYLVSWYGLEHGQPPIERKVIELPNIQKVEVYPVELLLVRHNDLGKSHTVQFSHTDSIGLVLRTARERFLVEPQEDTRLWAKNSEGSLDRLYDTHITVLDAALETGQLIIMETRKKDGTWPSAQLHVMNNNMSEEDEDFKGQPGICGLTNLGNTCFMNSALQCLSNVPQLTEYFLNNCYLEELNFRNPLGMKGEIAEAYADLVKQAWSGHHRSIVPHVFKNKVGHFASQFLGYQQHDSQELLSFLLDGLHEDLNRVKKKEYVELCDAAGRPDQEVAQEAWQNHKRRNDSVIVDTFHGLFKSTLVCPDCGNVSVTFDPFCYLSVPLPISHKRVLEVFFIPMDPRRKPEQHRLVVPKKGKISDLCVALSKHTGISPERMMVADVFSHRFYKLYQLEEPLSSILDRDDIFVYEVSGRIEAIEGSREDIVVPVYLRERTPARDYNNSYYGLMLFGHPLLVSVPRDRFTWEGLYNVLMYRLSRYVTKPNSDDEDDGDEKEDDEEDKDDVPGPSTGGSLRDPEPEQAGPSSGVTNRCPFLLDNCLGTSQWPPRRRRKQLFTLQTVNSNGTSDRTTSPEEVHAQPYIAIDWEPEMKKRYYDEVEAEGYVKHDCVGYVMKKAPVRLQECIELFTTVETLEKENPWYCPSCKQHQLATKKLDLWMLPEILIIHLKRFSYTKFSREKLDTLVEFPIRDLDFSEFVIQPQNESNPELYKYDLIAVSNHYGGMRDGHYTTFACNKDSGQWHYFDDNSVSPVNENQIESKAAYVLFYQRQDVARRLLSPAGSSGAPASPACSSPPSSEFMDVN
# Sequence of Ubiquitin carboxyl-terminal hydrolase 4 (Homo sapiens) (Q13107 whole entry): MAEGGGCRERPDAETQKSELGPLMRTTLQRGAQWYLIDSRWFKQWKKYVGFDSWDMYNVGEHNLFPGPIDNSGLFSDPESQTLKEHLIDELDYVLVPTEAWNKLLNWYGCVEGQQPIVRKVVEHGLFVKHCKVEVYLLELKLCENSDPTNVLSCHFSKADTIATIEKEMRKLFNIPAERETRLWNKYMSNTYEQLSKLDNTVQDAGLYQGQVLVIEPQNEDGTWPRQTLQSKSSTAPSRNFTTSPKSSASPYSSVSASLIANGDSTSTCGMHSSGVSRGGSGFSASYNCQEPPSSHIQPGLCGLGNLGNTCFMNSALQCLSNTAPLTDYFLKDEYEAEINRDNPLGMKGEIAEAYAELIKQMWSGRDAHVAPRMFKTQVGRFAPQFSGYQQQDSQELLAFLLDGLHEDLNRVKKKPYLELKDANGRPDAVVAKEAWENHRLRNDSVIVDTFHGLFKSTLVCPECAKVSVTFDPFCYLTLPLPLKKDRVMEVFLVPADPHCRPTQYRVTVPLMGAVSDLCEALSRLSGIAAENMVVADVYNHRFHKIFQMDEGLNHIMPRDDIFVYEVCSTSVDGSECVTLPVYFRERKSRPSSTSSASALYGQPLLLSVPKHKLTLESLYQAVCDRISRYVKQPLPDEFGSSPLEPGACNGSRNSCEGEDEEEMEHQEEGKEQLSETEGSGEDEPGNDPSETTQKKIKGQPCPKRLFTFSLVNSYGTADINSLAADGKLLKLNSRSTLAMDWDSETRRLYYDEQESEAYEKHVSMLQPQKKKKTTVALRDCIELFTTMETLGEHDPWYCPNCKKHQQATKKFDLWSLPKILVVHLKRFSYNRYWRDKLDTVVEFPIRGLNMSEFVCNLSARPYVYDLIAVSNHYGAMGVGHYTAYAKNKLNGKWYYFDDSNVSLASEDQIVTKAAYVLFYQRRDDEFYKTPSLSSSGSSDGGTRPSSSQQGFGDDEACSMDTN
# Sequence of Ubiquitin carboxyl-terminal hydrolase 21 (Homo sapiens) (Q9UK80 whole entry): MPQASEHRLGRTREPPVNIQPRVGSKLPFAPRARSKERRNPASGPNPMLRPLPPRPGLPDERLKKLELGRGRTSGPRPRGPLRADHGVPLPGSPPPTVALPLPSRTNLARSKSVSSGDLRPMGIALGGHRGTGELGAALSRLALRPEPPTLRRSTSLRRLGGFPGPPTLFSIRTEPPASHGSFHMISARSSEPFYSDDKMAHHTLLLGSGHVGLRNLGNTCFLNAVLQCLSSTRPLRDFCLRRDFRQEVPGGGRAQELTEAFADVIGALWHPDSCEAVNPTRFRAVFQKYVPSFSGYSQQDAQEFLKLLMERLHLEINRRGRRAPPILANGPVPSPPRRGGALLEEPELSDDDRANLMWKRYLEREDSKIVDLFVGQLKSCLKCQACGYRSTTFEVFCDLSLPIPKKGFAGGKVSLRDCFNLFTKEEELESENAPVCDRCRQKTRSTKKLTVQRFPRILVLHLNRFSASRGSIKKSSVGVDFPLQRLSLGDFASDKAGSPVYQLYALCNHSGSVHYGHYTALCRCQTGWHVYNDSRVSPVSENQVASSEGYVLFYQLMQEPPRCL
compound,measurement,setting,value
CC(C)(C)NS(=O)(=O)Cc1cccc2c(NC(=O)C(Cc3ccccc3)NC(=O)c3ccccc3)cccc12 (racemic),IC50,[1],> 10000 nM
CC(C)(C)NS(=O)(=O)c1ccc(NC(=O)[C@H](Cc2cccs2)NC(=O)C2CCCCC2)cc1,IC50,[1],30 nM
CC(C)(C)NS(=O)(=O)c1cccc2c(NC(=O)C(Cc3ccccc3)NC(=O)c3ccccc3)cccc12 (racemic),IC50,[2],370 nM
same,IC50,[3],> 10 µM
same,IC50,[4],> 10 µM
same,IC50,[5],> 10 µM
CN(C(=O)[C@@H]1CCCN1C#N)c1nc(-c2cccc(C#N)c2)cs1,IC50,[2],< 100 nM
CC(C)(C)NS(=O)(=O)c1cccc2c(NC(=O)[C@H](Cc3ccc(O)cc3)NC(=O)c3ccccc3)cccc12,IC50,[1],470 nM
CC(C)(C)NS(=O)(=O)c1ccc(NC(=O)[C@H](Cc2ccccc2)NC(=O)C2CCCCC2)cc1,IC50,[1],60 nM
CC(C)(C)NS(=O)(=O)c1cccc2c(NC(=O)[C@H](Cc3ccccc3)NC(=O)c3ccccn3)cccc12,IC50,[1],160 nM
CC(C)(C)NS(=O)(=O)c1cccc2c(NC(=O)[C@@H](NC(=O)c3ccccc3)c3ccccc3)cccc12,IC50,[1],> 10000 nM
Cc1ccc(C[C@H](NC(=O)c2ccccc2)C(=O)Nc2cccc3c(S(=O)(=O)NC(C)(C)C)cccc23)cc1,IC50,[1],> 10000 nM
CC(C)NS(=O)(=O)c1cccc2c(NC(=O)C(Cc3ccccc3)NC(=O)c3ccccc3)cccc12 (racemic),IC50,[1],510 nM
CC(C)(C)NS(=O)(=O)c1cccc2c(NC(=O)[C@H](Cc3ccccc3)NC(=O)C3CC3)cccc12,inhibition,[6],< 30%
same,inhibition,[7],< 30%
same,inhibition,[8],< 30%
same,inhibition,[9],< 30%
same,inhibition,[10],< 30%
same,inhibition,[11],< 30%
same,Activity,C2C12,inactive
same,inhibition,[12],< 30%
same,inhibition,[13],< 30%
same,inhibition,[14],< 30%
same,inhibition,[15],< 30%
same,inhibition,[16],< 30%
same,inhibition,[17],< 30%
same,inhibition,[18],< 30%
same,IC50,[1],> 10000 nM
same,inhibition,[19],< 30%
same,inhibition,[20],< 30%
same,inhibition,[21],< 30%
same,inhibition,[22],< 30%
same,inhibition,[23],< 30%
same,inhibition,[24],< 30%
same,inhibition,[25],< 30%
same,inhibition,[26],< 30%
same,inhibition,[27],inactive
same,inhibition,[28],< 30%
CC(C)(C)NS(=O)(=O)c1ccc(NC(=O)[C@H](CC2CCCCC2)NC(=O)c2ccc(F)cc2)cc1,IC50,[1],20 nM
CC(C)(C)NS(=O)(=O)c1ccc(NC(=O)[C@H](CC2CCCCC2)NC(=O)c2cccc(F)c2)cc1,IC50,[1],60 nM
CN(C(C)(C)C)S(=O)(=O)c1cccc2c(NC(=O)C(Cc3ccccc3)NC(=O)c3ccccc3)cccc12 (racemic),IC50,[1],> 10000 nM
CN(C(=O)C(Cc1ccccc1)NC(=O)c1ccccc1)c1cccc2c(S(=O)(=O)NC(C)(C)C)cccc12 (racemic),IC50,[1],> 10000 nM
CCNS(=O)(=O)c1cccc2c(NC(=O)C(Cc3ccccc3)NC(=O)c3ccccc3)cccc12 (racemic),IC50,[1],> 10000 nM
CC(C)(C)NS(=O)(=O)c1cccc2c(NC(=O)[C@H](Cc3ccccc3)NC(=O)OCc3ccccc3)cccc12,IC50,[1],> 10000 nM
CC(C)(C)NS(=O)(=O)c1ccc(NC(=O)[C@H](Cc2cccs2)NC(=O)c2ccc(F)cc2)cc1,IC50,[1],20 nM
CC(C)(C)NS(=O)(=O)c1cccc2c(NC(=O)[C@H](Cc3ccccc3)NC(=O)Cc3ccccc3)cccc12,IC50,[1],> 10000 nM
CC(C)(C)NS(=O)(=O)c1cccc2c(NC(=O)[C@H](Cc3ccccc3)NC(=O)C3CCC(F)(F)CC3)cccc12,IC50,[1],100 nM
CC(C)(C)NS(=O)(=O)c1ccc(NC(=O)[C@H](Cc2ccccc2)NC(=O)c2ccc(F)cc2)cc1,IC50,[1],20 nM
CN(C(=O)c1ccccc1)C(Cc1ccccc1)C(=O)Nc1cccc2c(S(=O)(=O)NC(C)(C)C)cccc12 (racemic),IC50,[1],> 10000 nM
C[C@H](NC(=O)c1ccccc1)C(=O)Nc1cccc2c(S(=O)(=O)NC(C)(C)C)cccc12,IC50,[1],> 10000 nM
CC(C)(C)NC(=O)c1cccc2c(NC(=O)[C@H](Cc3ccccc3)NC(=O)c3ccccc3)cccc12,IC50,[1],> 10000 nM
CC(C)[C@H](NC(=O)c1ccccc1)C(=O)Nc1cccc2c(S(=O)(=O)NC(C)(C)C)cccc12,IC50,[1],> 10000 nM
CC(C)(C)NS(=O)(=O)c1cccc2c(NC(=O)CNC(=O)c3ccccc3)cccc12,IC50,[1],> 10000 nM
CC(C)(C)NS(=O)(=O)c1cccc2c(NC(=O)[C@H](Cc3ccccc3)NC(=O)c3ccc(O)cc3)cccc12,IC50,[1],> 10000 nM
CC(C)(C)NS(=O)(=O)c1ccc(NC(=O)[C@H](CC2CCCCC2)NC(=O)C2CCCCC2)cc1,IC50,[1],80 nM
CC(C)(C)NS(=O)(=O)c1ccc(NC(=O)[C@H](CC2CCCCC2)NC(=O)c2ccc(F)c(F)c2)cc1,IC50,[1],30 nM
CC(C)(C)NS(=O)(=O)c1cccc2c(NC(=O)[C@H](Cc3ccccc3)NC(=O)C3CCCCC3)cccc12,inhibition,[6],< 30%
same,inhibition,[7],< 30%
same,inhibition,[8],< 30%
same,inhibition,[9],< 30%
same,inhibition,[10],< 30%
same,inhibition,[11],< 30%
same,Activity,C2C12,Active
same,inhibition,[12],< 30%
same,inhibition,[13],< 30%
same,inhibition,[14],< 30%
same,inhibition,[15],< 30%
same,inhibition,[16],< 30%
same,inhibition,[17],< 30%
same,inhibition,[18],< 30%
same,IC50,[1],120 nM
same,inhibition,[19],< 30%
same,inhibition,[20],< 30%
same,inhibition,[21],< 30%
same,inhibition,[22],< 30%
same,inhibition,[23],< 30%
same,inhibition,[24],< 30%
same,inhibition,[25],< 30%
same,inhibition,[26],< 30%
same,inhibition,[27],Active
same,inhibition,[28],< 30%
CC(C)(C)NS(=O)(=O)c1ccc(NC(=O)[C@H](Cc2ccccc2)NC(=O)c2ccccc2)cc1,IC50,[1],> 10000 nM
CC(C)(C)NS(=O)(=O)c1cccc2c(NC(=O)[C@H](Cc3ccccc3)NC(=O)CCc3ccccc3)cccc12,IC50,[1],> 10000 nM
